# Screens from PubChem BioAssay.
# Compounds with a hit are over-represented: about 4.1% of the library has one in this group of screens.
# KCNQ1 act – potentiates or activates the human KCNQ1 potassium channel | P51787 | CHO-K1 KCNQ1, thallium flux FluxOR fluorescence; stronger effect = higher value | B-score at 10 µM | 0.35% of 310,000 active;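 active = fluorescence ratio B-score, a plate-corrected score, at least three library SD, with initial intensity B-score within 5 SD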
#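 Assay system: stable KCNQ1 CHO-K1 line; medium: assay buffer, equal DMSO in all wells; timing: 90 min dye loading and 20 min compound exposure, both at room temperature; technique: kinetic FluxOR thallium fluorescence, 10-s 1-Hz baseline, 110-s post-stimulus read; read-out basis: B score of baseline-normalized fluorescence ratio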
# hERG protect – hERG (human) protection from proarrhythmic block. Q12809. CHO-hERG, FluxOR thallium flux, dofetilide IC70 present. activation (rescue from dofetilide block), less the hit threshold, % at 10 µM. 0.51% of 310,000 active. AID 1511;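 active = activation above the mean of controls blocked by dofetilide plus 5 SD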;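 also: thallium influx through hERG after potassium depolarization seen as dye fluorescence rise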
# KCNK3 inh – human KCNK3 channel inhibition, primary screen; CHO-KCNK3 thallium flux, FluxOR fluorescence; stronger effect = lower value; B-score at 10 µM; 0.84% of 340,000 active; AID 602410;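 active = B-score under library mean minus 4 SD, starting fluorescence ratio at most library mean plus 5 SD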;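 also: more negative B-score means stronger inhibition of thallium flux through KCNK3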
# KCNK9 inh – inhibitors of human KCNK9 two-pore domain potassium channel; HEK293 KCNK9, FluxOR thallium flux fluorescence; stronger effect = lower value; B-score at 10 µM; 1.2% of 310,000 active;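 active = ratio B-score over 3 SD below the library mean, with starting fluorescence within 5 SD of its mean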;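 also: negative B-score means less thallium flux so channel inhibition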
# Target sequence (Q9NPC2 whole entry, looked up, the tested form may be a part): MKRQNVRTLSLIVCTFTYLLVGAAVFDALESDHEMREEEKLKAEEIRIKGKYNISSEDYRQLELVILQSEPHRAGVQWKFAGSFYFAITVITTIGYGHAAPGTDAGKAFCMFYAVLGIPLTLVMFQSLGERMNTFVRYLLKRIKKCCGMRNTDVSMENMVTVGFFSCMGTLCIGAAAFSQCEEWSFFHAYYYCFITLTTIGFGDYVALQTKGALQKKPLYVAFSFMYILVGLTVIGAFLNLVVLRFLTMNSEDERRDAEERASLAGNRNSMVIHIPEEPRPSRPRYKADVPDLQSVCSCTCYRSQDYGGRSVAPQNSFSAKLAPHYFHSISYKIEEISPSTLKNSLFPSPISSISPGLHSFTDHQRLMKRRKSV
# KCNQ1 block – human KCNQ1 channel inhibition; P51787; CHO-K1 KCNQ1, FluxOR thallium flux fluorescence; stronger effect = higher value; B-score at 10 µM; 1.3% of 310,000 active;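 active = compounds whose thallium flux B-score, printed positive for inhibition, exceeds three library SD while starting fluorescence stays within three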;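 also: channel opened by potassium depolarization with thallium stimulus after 20 min compound exposure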
# Cl transport mod – modulates chloride dependent transport by human KCC2. AID 1456. 2.2% of 190,000 active. B-score of Tl+ flux slope (higher = more flux/activation; lower = inhibition) at 10 µM. KCC2 cells, thallium flux FluoZin-2 fluorescence;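 active = thallium flux slope and its plate-corrected score both differing from the plate sample mean at a set confidence after two filtering rounds, in either direction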;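 also: slope of fluorescence scaled to starting intensity during 10 to 20 s after thallium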
# KCC2 secondary – confirmation of human KCC2 transport modulators; HEK293-KCC2, thallium flux, FluoZin2 fluorescence; stronger effect = higher value; normalised thallium flux (F/F0 slope) at 10 µM; shares compounds with Cl transport mod; 15% of 3,700 active;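 active = thallium flux slope above the same plate's solvent-only control mean plus 3 SD; inconclusive = the two replicate wells disagree; inactive = no significant difference from solvent-only control wells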
# KCC2 bumet counter – thallium flux persisting under bumetanide in KCC2 cells, counter-screen secondary assay. shares compounds with Cl transport mod. HEK293-KCC2 + bumetanide/ouabain, thallium flux FluoZin2; stronger effect = higher value. normalized thallium flux at 10 µM. 49% of 3,700 active;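 active = thallium entry rate above the same plate's blocked-transporter control wells by more than 3 SD; inconclusive = the two repeat wells disagree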;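 also: raw slope of fluorescence over initial fluorescence between 10 and 20 s after thallium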
# KCC2 secondary2 – confirmation of human KCC2 transport modulators; normalized thallium flux at 10 µM; 23% of 3,700 active; HEK293-KCC2, thallium flux FluoZin2 fluorescence; actives lie on both sides; F/F0 rise rate, 10–20 s post-thallium; shares compounds with Cl transport mod;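 active = thallium flux slope more than 3 SD above or below the plate's solvent-only control mean, mostly below; inconclusive = the two repeat wells disagreed; inactive = no significant shift from solvent-only controls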;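 also: raw slope with 0.1% DMSO as baseline and bumetanide as block control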
# HEK293 Tl flux – counter-screen for KCC2 modulators: effect in parental HEK293 cells | shares compounds with Cl transport mod | thallium flux FluoZin2, ouabain; baseline-ratio fluorescence slope, 10–20 s after thallium | thallium flux rate (normalised fluorescence) at 10 µM | 46% of 3,700 active | AID 1716;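 active = thallium flux rate significantly above the same plate's solvent-only control wells, beyond their mean plus 3 SD; inconclusive = the two replicate wells gave conflicting results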
# KCC2 ouabain – confirmation of human KCC2 modulators with ouabain; shares compounds with Cl transport mod; HEK293-KCC2, thallium flux FluoZin2 fluorescence; bidirectional: low = inhibitor, high = activator; raw Tl+ flux slope (below DMSO = inhibition, above = activation) at 10 µM; 48% of 3,700 active;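 active = thallium flux slope beyond 3 SD from same-plate DMSO control mean in most replicates, usually higher, sometimes lower; inconclusive = repeat tests gave conflicting results; inactive = no significant difference from controls in most replicates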;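 also: slope of initial-normalized fluorescence between seconds 10 and 20 after thallium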
# HEK293 Tl flux2 – acts in parental HEK cells, second KCC2 counter-screen | shares compounds with Cl transport mod | HEK293 parental, thallium flux FluoZin-2 fluorescence slope | thallium flux slope at 10 µM | 33% of 3,700 active | AID 1718;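 active = thallium flux slope above the same plate's solvent-control mean plus 3 SD in both duplicate wells; inconclusive = duplicate wells that disagreed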;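 also: run without ouabain in cells lacking the KCC2 cotransporter; slope of fluorescence scaled to its starting value between 10 and 20 s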
# * = called active by the depositor; i = inactive; ? = inconclusive; / = no result given.
SMILES,KCNQ1 act,hERG protect,KCNK3 inh,KCNK9 inh,KCNQ1 block,Cl transport mod,KCC2 secondary,KCC2 bumet counter,KCC2 secondary2,HEK293 Tl flux,KCC2 ouabain,HEK293 Tl flux2
O=C(NCC(c1ccco1)N1CCOCC1)c1ccc(F)c(F)c1 (configuration not stated),i,-10.7,i,i,i,/,/,/,/,/,/,/
CCOC(=O)c1nn(C)c2[nH]c(=O)n(C)c(=O)c12,/,/,i,/,/,/,/,/,/,/,/,/
CSc1nc(=S)cc(C)[nH]1,i,-2.6,i,i,i,16.1*,0.00779,0.0181*,0.0386*,0.0224*,0.0282*,0.0231*
O=C(CCn1c(=O)oc2ccccc21)NCCN1CCc2ccccc2C1,i,-6.8,i,i,i,-0.417,/,/,/,/,/,/
Cn1c(O)c(N=Nc2ccccc2)c2ccccc21,i,0.9,i,i,i,/,/,/,/,/,/,/
COc1ccc(CCNC(=O)c2cc(=O)c3cc(C)ccc3o2)cc1OC,i,-4.9,i,i,i,/,/,/,/,/,/,/
O=C(CCNC(=O)c1ccccc1Cl)Nc1nc(-c2ccc(F)cc2)cs1,i,-6.5,i,i,i,-4.16*,0.00622,0.00609,0.0323,0.00827,0.014*,0.0108
CC(C(=O)N=c1sc2ccccc2n1C)N1C(=O)C2CC=CCC2C1=O (configuration not stated),i,-13.3,i,i,i,/,0.00722,?,?,0.00734,?,0.0115
O=C(COc1ccccc1Cl)N1CCNC1=O,/,/,i,/,/,/,/,/,/,/,/,/
Cc1ccc(CCNC(=O)c2ccc(CS(=O)(=O)Cc3ccccc3F)o2)cc1,i,-12.6,i,i,i,-6.82*,0.00645,?,?,0.0074,0.0176,0.0116
O=C(Nc1cccc(NC(=O)c2ccc(Cl)cc2)n1)c1ccc(Cl)cc1,i,-9.5,i,i,i,/,/,/,/,/,/,/
CCCOc1cccc(-c2cc(C(=O)NN)c3ccccc3n2)c1,i,-18.2,i,i,i,22*,0.00654,0.00438,0.0289,0.00731,0.0188,0.00961
COc1ccc(OC)c(NC(=O)C(=O)NNC(=O)C23CC4CC(CC(C4)C2)C3)c1,10*,65.2*,i,i,i,135*,0.0443*,0.115*,0.0708*,0.1*,0.0813*,0.045*
FC(F)(F)c1ccc2c(c1)[nH]c(=S)n2C1CC1,i,2.9,i,i,i,62.2*,0.0297*,0.165*,0.0454*,0.0688*,0.109*,0.0269*
Cc1ccsc1C(=O)OCc1nc2ccccc2c(=O)[nH]1,i,-8.7,i,i,i,/,0.00991,0.00708,0.035,0.00786,0.02,?
O=C1C=C(O)CC(c2ccc(Cl)c(Cl)c2)C1 (configuration not stated),i,-2.9,i,i,i,-2.51,/,/,/,/,/,/
